Source: ChEMBL document CHEMBL1150857, “Dendocarbins A--N, new drimane sesquiterpenes from the nudibranch Dendrodoris carbunculosa” (J Nat Prod, 2001)
≈ marks a conversion by molar mass, not a printed value.

How the values were obtained:
Assay type in all cases: functional, cell-based
P388 [1] = assay: Cytotoxicity against adriamycin-resistant mouse P388 cells in absence of 0.1 ug/mL adriamycin
Summary of the method: (§1)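 Murine leukemia P388 lines were tested: the drug-sensitive strain (P388/S), the adriamycin-resistant line (P388/ADR) and the vincristine-resistant line (P388/VCR). Cytotoxicity was expressed as IC50.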

P388 [2] = assay: Cytotoxicity against vincristine-resistant mouse P388 cells in presence of 0.004 ug/mL vincristine
P388 [3] = assay: Cytotoxicity against vincristine-resistant mouse P388 cells in absence of 0.004 ug/mL vincristine; summary of the method: as §1
P388 [4] = assay: Cytotoxicity against adriamycin-resistant mouse P388 cells in presence of 0.1 ug/mL adriamycin
P388 [5] = assay: Cytotoxicity against drug-sensitive mouse P388 cells; summary of the method: as §1

C[C@@]1(CO)CCC[C@]2(C)[C@H]3C(=O)OC(=O)C3=CC[C@@H]12 [DENDOCARBIN F]
IC50 (P388 [1]): > 25 µg/mL | IC50 (P388 [2]): > 25 µg/mL | IC50 (P388 [3]): > 25 µg/mL | IC50 (P388 [4]): 22 µg/mL | IC50 (P388 [5]): > 25 µg/mL

CCO[C@@H]1OC(=O)C2=C1[C@@]1(C)CCCC(C)(C)[C@@H]1C[C@H]2O [DENDOCARBIN K]
IC50 (P388 [1]): 9 µg/mL | IC50 (P388 [2]): 9 µg/mL | IC50 (P388 [3]): 10.5 µg/mL (≈ 35.7 µM) | IC50 (P388 [4]): 10.5 µg/mL | IC50 (P388 [5]): 10.5 µg/mL (≈ 35.7 µM)

CC1(C)CCC[C@]2(C)C3=C(CC[C@@H]12)C(=O)O[C@@H]3O
IC50 (P388 [1]): 2.5 µg/mL | IC50 (P388 [2]): 2.5 µg/mL | IC50 (P388 [3]): 2.5 µg/mL (≈ 9.99 µM) | IC50 (P388 [4]): 2.5 µg/mL | IC50 (P388 [5]): 3.2 µg/mL (≈ 12.8 µM)

CC1(C)CCC[C@]2(C)[C@@H]3C(=C[C@H](O)[C@@H]12)CO[C@H]3O [DENDOCARBIN C]
IC50 (P388 [1]): > 25 µg/mL | IC50 (P388 [2]): > 25 µg/mL | IC50 (P388 [3]): > 25 µg/mL | IC50 (P388 [4]): > 25 µg/mL | IC50 (P388 [5]): > 25 µg/mL

CC1(C)CCC[C@]2(C)[C@H]3C(=O)OC(=O)C3=C[C@H](O)[C@@H]12 [DENDOCARBIN G]
IC50 (P388 [1]): > 25 µg/mL | IC50 (P388 [2]): > 25 µg/mL | IC50 (P388 [3]): > 25 µg/mL | IC50 (P388 [4]): > 25 µg/mL | IC50 (P388 [5]): > 25 µg/mL

CC1(C)[C@@H](O)CC[C@]2(C)[C@H]3C(=O)OC(=O)C3=CC[C@@H]12 [DENDOCARBIN E]
IC50 (P388 [1]): 19 µg/mL | IC50 (P388 [2]): > 25 µg/mL | IC50 (P388 [3]): 22.5 µg/mL (≈ 85.1 µM) | IC50 (P388 [4]): > 25 µg/mL | IC50 (P388 [5]): > 25 µg/mL

CC1(C)CCC[C@]2(C)[C@H]3C(=O)OC(=O)C3=CC[C@@H]12 [DENDOCARBIN H]
IC50 (P388 [1]): 10.1 µg/mL | IC50 (P388 [2]): 8 µg/mL | IC50 (P388 [3]): 10.1 µg/mL (≈ 40.7 µM) | IC50 (P388 [4]): 10.5 µg/mL | IC50 (P388 [5]): 10.8 µg/mL (≈ 43.5 µM)

CCOC1OC(=O)C2=C1[C@@H](O)C[C@H]1C(C)(C)CCC[C@]21C (stereo not given in full) [DENDOCARBIN I]
IC50 (P388 [1]): 8 µg/mL | IC50 (P388 [2]): 10.2 µg/mL | IC50 (P388 [3]): 10.2 µg/mL (≈ 34.6 µM) | IC50 (P388 [4]): 10 µg/mL | IC50 (P388 [5]): 10 µg/mL (≈ 34 µM)

CCO[C@H]1OC(=O)C2=C1[C@@]1(C)CCCC(C)(C)[C@@H]1C[C@H]2O [DENDOCARBIN J]
IC50 (P388 [1]): 11 µg/mL | IC50 (P388 [2]): 4 µg/mL | IC50 (P388 [3]): 4 µg/mL (≈ 13.6 µM) | IC50 (P388 [4]): 8 µg/mL | IC50 (P388 [5]): 17 µg/mL (≈ 57.7 µM)

CC1(C)C[C@H](O)C[C@]2(C)[C@H]3C(=O)OCC3=CC[C@@H]12 [DENDOCARBIN B]
IC50 (P388 [1]): 7 µg/mL | IC50 (P388 [2]): 9 µg/mL | IC50 (P388 [3]): 10.2 µg/mL (≈ 40.7 µM) | IC50 (P388 [4]): 10.5 µg/mL | IC50 (P388 [5]): 11.5 µg/mL (≈ 45.9 µM)

CC1(C)CCC[C@]2(C)C3=C(C(=O)OC3O)[C@H](O)C[C@@H]12 (mixture of isomers) [DENDOCARBIN L/DENDOCARBIN M]
IC50 (P388 [1]): > 25 µg/mL | IC50 (P388 [2]): > 25 µg/mL | IC50 (P388 [3]): > 25 µg/mL | IC50 (P388 [4]): > 25 µg/mL | IC50 (P388 [5]): > 25 µg/mL

CC1(C)CCC[C@]2(C)[C@H]3[C@H](O)OC(=O)[C@@]3(O)CC[C@@H]12 [DENDOCARBIN D]
IC50 (P388 [1]): 16 µg/mL | IC50 (P388 [2]): 14 µg/mL | IC50 (P388 [3]): 16 µg/mL (≈ 59.6 µM) | IC50 (P388 [4]): 16 µg/mL | IC50 (P388 [5]): 15 µg/mL (≈ 55.9 µM)

CC(=O)O[C@@H]1OC(=O)C2=CC[C@H]3C(C)(C)CCC[C@]3(C)[C@H]21
IC50 (P388 [1]): 8 µg/mL | IC50 (P388 [2]): 9 µg/mL | IC50 (P388 [3]): 10.2 µg/mL (≈ 34.9 µM) | IC50 (P388 [4]): 10.1 µg/mL | IC50 (P388 [5]): 10.2 µg/mL (≈ 34.9 µM)

CC1(C)CCC[C@]2(C)[C@H]3[C@H](O)OC[C@]34O[C@@H]4[C@H](O)[C@@H]12 [DENDOCARBIN N]
IC50 (P388 [1]): > 25 µg/mL | IC50 (P388 [2]): > 25 µg/mL | IC50 (P388 [3]): > 25 µg/mL | IC50 (P388 [4]): > 25 µg/mL | IC50 (P388 [5]): > 25 µg/mL

CC1(C)CCC[C@]2(C)[C@@H]3C(=CC[C@@H]12)C(=O)O[C@H]3O [DENDOCARBIN A]
IC50 (P388 [1]): > 25 µg/mL | IC50 (P388 [2]): > 25 µg/mL | IC50 (P388 [3]): > 25 µg/mL | IC50 (P388 [4]): > 25 µg/mL | IC50 (P388 [5]): > 25 µg/mL

CC1(C)CCC[C@]2(C)[C@@H]3C(=CC[C@@H]12)CO[C@H]3O [ISODRIMENINOL]
IC50 (P388 [1]): 18 µg/mL | IC50 (P388 [2]): > 25 µg/mL | IC50 (P388 [3]): 22 µg/mL (≈ 93.1 µM) | IC50 (P388 [4]): 18 µg/mL | IC50 (P388 [5]): 13 µg/mL (≈ 55 µM)
